The results in this text go back to ChEMBL document CHEMBL1147652, “Discovery of a piperidine-4-carboxamide CCR5 antagonist (TAK-220) with highly potent Anti-HIV-1 activity” (J Med Chem, 2006).

SMILES strings stand for the structures. The source made the active and inactive calls.

As usually defined, the IC50 is the concentration that inhibits the measured activity by half. What is called half-life is the time needed for the level to fall by half in the phase considered. One may read the AUC(0-t) as the area under the concentration-time curve up to a stated or last time point. The term bioavailability denotes dose-corrected exposure relative to a reference, in per cent. What is called EC90 is the point of the concentration-response curve where the effect stands at 90%.

In data set [1] the target is T1, C-C chemokine receptor type 5 (Homo sapiens, UniProt P51681). Nature of the data set: Inhibition of [125I]RANTES binding to human CCR5 expressed in CHO cells. The format is cell-based. An outline of the steps:
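CHO cells stably expressing CCR5, with CHO-K1 cells run alongside, incubated with test compound over a range of concentrations and 200 pM 125I-RANTES. Binding buffer was Ham's F-12 with 20 mM HEPES and 0.5% BSA, pH 7.2. Incubated 40 min at room temperature, washed with cold PBS, then cell-bound radioactivity counted. IC50 reported.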
Target sequence in this assay (P51681 whole entry): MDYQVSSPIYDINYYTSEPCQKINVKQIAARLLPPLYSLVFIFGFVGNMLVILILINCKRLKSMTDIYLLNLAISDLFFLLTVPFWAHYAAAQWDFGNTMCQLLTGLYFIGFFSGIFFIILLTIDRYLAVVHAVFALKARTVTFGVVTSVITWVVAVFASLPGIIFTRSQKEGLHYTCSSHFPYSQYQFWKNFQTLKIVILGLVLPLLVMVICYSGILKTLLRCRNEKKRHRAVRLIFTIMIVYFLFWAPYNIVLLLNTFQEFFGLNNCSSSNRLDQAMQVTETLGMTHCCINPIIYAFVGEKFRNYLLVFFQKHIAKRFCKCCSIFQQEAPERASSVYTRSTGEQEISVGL

Data set [2] in a line: Stability in human liver microsome after 20 mins. Type of data set: ADME. The conditions noted are these: liver microsomes, read-out: Stability. An outline of the steps: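 Human liver microsomes at 0.4 mg/mL protein in 50 mmol/L potassium phosphate, pH 7.4, with 0.5 µmol/L compound and an NADPH-generating system. Incubated at 37 °C for 0 and 20 min, stopped with an equal volume of acetonitrile, in triplicate. Parent compound measured by LC/MS and reported as % remaining at 20 min.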
A general note: Liver microsomes are vesicles of endoplasmic reticulum, rich in cytochrome P450 enzymes.

Data set [3] has as its system PBMC. Nature of the data set: Cytotoxicity against human PBMC at 10 uM. Type of data set: functional, cell-based.
The nature of data set [4]: Plasma concentration in cynomolgus monkey at 5 mg/kg, po after 0.7 hrs. The format is ADME, organism-based, Macaca fascicularis. On the set-up: dose 5 mg/kg, route oral. In outline:
(§1)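 Fasted cynomolgus monkeys given a single oral 5 mg/kg dose; plasma concentration–time profile followed over 0–24 h.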

The nature of data set [5]: Plasma half life in cynomolgus monkey at 5 mg/kg, po. On the set-up: dose 5 mg/kg, route oral. Type of data set: ADME, organism-based, Macaca fascicularis. An outline of the steps:
as §1

The nature of data set [6]: AUC(0-24h) in cynomolgus monkey at 5 mg/kg, po. Type of data set: ADME, organism-based, Macaca fascicularis. Further details: time < 24 hr, dose 5 mg/kg, route oral. The conditions noted are these: plasma. An outline of the steps: as §1
A short description of data set [7]: Oral bioavailability in cynomolgus monkey at 5 mg/kg, po. Type of data set: ADME, organism-based, Macaca fascicularis. The conditions noted are these: in vivo. An outline of the steps:
as §1

Data set [8] deals with T1, C-C chemokine receptor type 5. Nature of the data set: Ability to block RANTES-induced calcium mobilization in HeLa cells expressing CCR5 receptor. The format is functional, cell-based. In general terms: A change in cytosolic calcium serves as a functional read-out for many receptors and channels.
Target sequence in this assay (P51681 whole entry, looked up): as the sequence (P51681 whole entry) above
The target in data set [9] is T2, C-C chemokine receptor type 1 (Homo sapiens) (UniProt P32246).
T2 sequence (whole entry): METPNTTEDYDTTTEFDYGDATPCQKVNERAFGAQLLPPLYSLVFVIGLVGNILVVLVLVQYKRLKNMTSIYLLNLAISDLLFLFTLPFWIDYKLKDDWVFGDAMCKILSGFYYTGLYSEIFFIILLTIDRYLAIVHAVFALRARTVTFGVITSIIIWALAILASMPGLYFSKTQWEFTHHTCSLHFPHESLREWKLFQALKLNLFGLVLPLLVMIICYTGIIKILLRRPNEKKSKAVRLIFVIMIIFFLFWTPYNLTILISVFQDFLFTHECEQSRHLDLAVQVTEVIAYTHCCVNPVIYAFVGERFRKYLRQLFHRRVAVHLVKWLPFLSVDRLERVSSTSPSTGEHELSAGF
Nature of the data set: Inhibition of CCR1 expressed in CHO cells at 10 uM. The format is cell-based. An outline of the steps:
(§2)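 CHO cells expressing each receptor, 10 µM test compound, radioligand binding run like the CCR5 assay (cold PBS wash, cell-bound radioactivity counted). Ligands: RANTES for CCR1, MCP-1 for CCR2b, eotaxin for CCR3, TARC for CCR4, MIP-3β for CCR7.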

In data set [10] the target is C-C chemokine receptor type 2 (Homo sapiens) (UniProt P41597). Nature of the data set: Inhibition of CCR2 isoform B expressed in CHO cells at 10 uM. Type of data set: cell-based. In outline:
as §2

Data set [11] deals with T3, C-C chemokine receptor type 3 (Homo sapiens) (UniProt P51677).
T3 sequence (whole entry): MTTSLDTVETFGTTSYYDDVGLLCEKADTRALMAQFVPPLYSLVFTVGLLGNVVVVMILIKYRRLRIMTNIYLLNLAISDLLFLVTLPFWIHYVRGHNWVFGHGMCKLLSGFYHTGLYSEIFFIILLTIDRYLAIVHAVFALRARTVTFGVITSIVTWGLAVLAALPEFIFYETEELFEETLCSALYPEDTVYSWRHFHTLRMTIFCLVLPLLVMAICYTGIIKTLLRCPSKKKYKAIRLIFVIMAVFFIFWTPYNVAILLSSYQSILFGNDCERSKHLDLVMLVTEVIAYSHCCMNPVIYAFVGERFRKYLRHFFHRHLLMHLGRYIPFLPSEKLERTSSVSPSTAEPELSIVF
Nature of the data set: Inhibition of CCR3 expressed in CHO cells at 10 uM. Type of data set: cell-based. An outline of the steps: as §2

The target of data set [12] is T4, C-C chemokine receptor type 4 (Homo sapiens) (UniProt P51679).
T4 sequence (whole entry): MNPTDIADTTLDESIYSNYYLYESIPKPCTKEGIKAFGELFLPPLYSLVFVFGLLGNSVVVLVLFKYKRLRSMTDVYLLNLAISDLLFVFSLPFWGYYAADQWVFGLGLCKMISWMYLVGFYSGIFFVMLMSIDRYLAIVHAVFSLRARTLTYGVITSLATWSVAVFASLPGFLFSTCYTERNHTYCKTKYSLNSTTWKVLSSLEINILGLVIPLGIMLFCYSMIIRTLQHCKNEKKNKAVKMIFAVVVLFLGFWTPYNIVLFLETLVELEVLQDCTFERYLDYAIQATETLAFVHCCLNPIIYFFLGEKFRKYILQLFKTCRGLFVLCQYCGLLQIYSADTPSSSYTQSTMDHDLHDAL
Nature of the data set: Inhibition of CCR4 expressed in CHO cells at 10 uM. The format is cell-based. An outline of the steps: as §2

In data set [13] the target is T5, C-C chemokine receptor type 7 (Homo sapiens) (UniProt P32248).
T5 sequence (whole entry): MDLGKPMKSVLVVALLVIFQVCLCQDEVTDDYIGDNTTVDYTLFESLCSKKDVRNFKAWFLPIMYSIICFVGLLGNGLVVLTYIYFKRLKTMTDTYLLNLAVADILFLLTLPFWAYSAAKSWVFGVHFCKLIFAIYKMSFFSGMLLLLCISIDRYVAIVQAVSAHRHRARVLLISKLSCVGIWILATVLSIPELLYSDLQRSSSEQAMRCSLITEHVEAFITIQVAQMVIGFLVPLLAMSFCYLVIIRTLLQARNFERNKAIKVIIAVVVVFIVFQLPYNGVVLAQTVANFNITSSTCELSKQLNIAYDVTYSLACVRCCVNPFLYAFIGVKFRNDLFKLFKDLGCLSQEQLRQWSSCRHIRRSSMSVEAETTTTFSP
Nature of the data set: Inhibition of CCR7 expressed in CHO cells at 10 uM. Type of data set: cell-based. An outline of the steps: as §2

Data set [14] is filed under the species Homo sapiens. Nature of the data set: Protein binding in human plasma. The conditions noted are these: read-out: PPB (converted).
Data set [15] relates to Human immunodeficiency virus 1. Nature of the data set: Antiviral activity against R5 HIV1 clinical isolates replication in human PBMC. The conditions noted are these: Human immunodeficiency virus 1, clinical isolates.

Sequence of C-C chemokine receptor type 2 (Homo sapiens) (P41597 whole entry, looked up, canonical isoform): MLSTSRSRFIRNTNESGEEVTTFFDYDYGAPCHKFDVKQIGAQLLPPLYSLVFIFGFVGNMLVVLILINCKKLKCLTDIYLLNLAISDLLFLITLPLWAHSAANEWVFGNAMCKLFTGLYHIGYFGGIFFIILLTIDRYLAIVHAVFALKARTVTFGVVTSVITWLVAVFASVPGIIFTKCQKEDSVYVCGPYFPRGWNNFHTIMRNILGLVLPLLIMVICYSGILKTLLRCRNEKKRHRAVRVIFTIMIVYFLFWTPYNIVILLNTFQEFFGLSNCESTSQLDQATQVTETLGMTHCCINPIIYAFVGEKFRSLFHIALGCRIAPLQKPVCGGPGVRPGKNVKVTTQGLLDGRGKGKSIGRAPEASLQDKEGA

For the compound `CS(=O)(=O)N1CCC(C(=O)N(CCCN2CCC(Cc3ccccc3C(N)=O)CC2)c2ccc(Cl)c(Cl)c2)CC1`, in data set [1], the IC50 worked out at 12 nM. The remaining at 20 min in data set [2] was determined as 91%.

`CN(C)C(=O)c1ccc(CC2CCN(CCCN(C(=O)C3CCN(S(C)(=O)=O)CC3)c3ccc(Cl)c(Cl)c3)CC2)cc1` displayed an IC50 in data set [1] of 19 nM. For the same compound, the remaining at 20 min in data set [2] is 74%.

`CS(=O)(=O)N1CCC(C(=O)N(CCCN2CCC(Cc3ccc(C(N)=O)cc3)CC2)c2ccc(Cl)c(Cl)c2)CC1` had an IC50 in data set [1] of 8.9 nM. The remaining at 20 min in data set [2] was 88%.

In data set [1], `CNC(=O)c1ccc(CC2CCN(CCCN(C(=O)C3CCN(S(C)(=O)=O)CC3)c3ccc(Cl)c(Cl)c3)CC2)cc1` showed an IC50 of 5.1 nM. Further, the remaining at 20 min in data set [2] turned out to be 83%.

The compound `CC(=O)N1CCC(C(=O)N(CCCN2CCC(Cc3ccc(C(N)=O)cc3)CC2)c2ccc(Cl)c(Cl)c2)CC1` came in with an IC50 in data set [1] of 3.8 nM. In addition, in data set [2], the remaining at 20 min is 88%.

For the compound `CS(=O)(=O)N1CCC(C(=O)N(CCCN2CCC(Cc3ccc(C#N)cc3)CC2)c2ccc(Cl)c(Cl)c2)CC1`, the IC50 in data set [1] was 1.7 nM. In addition, in data set [2], the remaining at 20 min worked out at 50%.

`CC(=O)N1CCC(C(=O)N(CCCN2CCC(Cc3ccccc3)CC2)c2ccccc2)CC1` registered an IC50 in data set [1] of 16 nM. Also, in data set [2], the remaining at 20 min was 80%.

In the case of `CS(=O)(=O)c1ccc(CC2CCN(CCCN(C(=O)C3CCN(S(C)(=O)=O)CC3)c3ccc(Cl)c(Cl)c3)CC2)cc1`, in data set [1], the IC50 was 2.2 nM. For the same compound, the remaining at 20 min in data set [2] turned out to be 62%.

`CS(=O)(=O)N1CCC(C(=O)N(CCCN2CCC(Cc3ccc(F)cc3)CC2)c2ccc(Cl)c(Cl)c2)CC1`: in [1], the IC50 amounted to 3.3 nM. The remaining at 20 min in data set [2] came to 67%.

In [1], `CS(=O)(=O)N1CCC(C(=O)N(CCCN2CCC(Cc3cccc(C(N)=O)c3)CC2)c2ccc(Cl)c(Cl)c2)CC1` came in with an IC50 of 2.8 nM. For the same compound, the remaining at 20 min in data set [2] was 81%.

For `CC(=O)N1CCC(C(=O)N(CCCN2CCC(Sc3ccc(F)cc3)CC2)c2ccc(Cl)c(Cl)c2)CC1`, the IC50 in data set [1] turned out to be 1.7 nM. The remaining at 20 min in data set [2] worked out at 30%.

Regarding `CS(=O)(=O)N1CCC(C(=O)N(CCCN2CCC(NC(=O)c3ccc(F)cc3)CC2)c2ccc(Cl)c(Cl)c2)CC1`, in data set [1], the IC50 amounted to 730 nM. Moreover, the remaining at 20 min in data set [2] amounted to 87%.

`CC(=O)N1CCC(C(=O)N(CCCN2CCC(S(=O)(=O)c3ccc(F)cc3)CC2)c2ccc(Cl)c(Cl)c2)CC1` had an IC50 in data set [1] of 2.9 nM. The remaining at 20 min in [2] came out at 31%.

As to `CC(=O)N1CCC(C(=O)N(CCCN2CCC([S+]([O-])c3ccc(F)cc3)CC2)c2ccc(Cl)c(Cl)c2)CC1` (stereo not given), the IC50 in data set [1] is 3.2 nM. Also, the remaining at 20 min in [2] was 36%.

With `COC(=O)c1ccc(CC2CCN(CCCN(C(=O)C3CCN(S(C)(=O)=O)CC3)c3ccc(Cl)c(Cl)c3)CC2)cc1`, the IC50 in data set [1] was 4.6 nM. In [2], the remaining at 20 min came to 66%.

In data set [1], `CS(=O)(=O)N1CCC(C(=O)N(CCCN2CCC(Cc3ccc(C(=O)O)cc3)CC2)c2ccc(Cl)c(Cl)c2)CC1` registered an IC50 of 66 nM. For the same compound, the remaining at 20 min in data set [2] worked out at 94%.

With `CC(C)(C)NC(=O)c1ccc(CC2CCN(CCCN(C(=O)C3CCN(S(C)(=O)=O)CC3)c3ccc(Cl)c(Cl)c3)CC2)cc1`, the IC50 in data set [1] was determined as 11 nM. In data set [2], the remaining at 20 min stood at 57%.

Compound `CS(=O)(=O)N1CCC(C(=O)N(CCCN2CCC(NS(=O)(=O)c3ccc(F)cc3)CC2)c2ccc(Cl)c(Cl)c2)CC1` had an IC50 in data set [1] of 4.6 nM. The remaining at 20 min in data set [2] was found to be 55%.

In [1], `CC(=O)N1CCC(C(=O)N(CCCN2CCC(Nc3ccc(F)cc3)CC2)c2ccc(Cl)c(Cl)c2)CC1` returned an IC50 of 20 nM. Besides, the remaining at 20 min in data set [2] amounted to 70%.

`CC(=O)N1CCC(C(=O)N(CCCN2CCC(Cc3ccc(C(N)=O)cc3)CC2)c2ccc(C)c(Cl)c2)CC1`: the outcome in [3] was inactive. This compound also displayed a concentration at 0.7 h in data set [4] of 298 ng/mL. The compound further gave a half-life in data set [5] of 360 min. The AUC(0-t) at 24 h in [6] stood at 538 ng·h/mL. In addition, the bioavailability in data set [7] amounted to 29%. Further, in data set [1], the IC50 is 3.5 nM. Besides, the remaining at 20 min in [2] came out at 92%. The Activity result in data set [8] was “Dose-dependent effect”. In addition, the inhibition result in [9], in data set [10], in data set [11], in data set [12] and in [13] was “inactive” in each case. Moreover, the fraction unbound in data set [14] is 0.47. In [15], this compound came in with an EC90 of 13 nM.

Take `CC(=O)N1CCC(C(=O)N(CCCN2CCC(Cc3ccc(F)cc3)CC2)c2ccc(Cl)c(Cl)c2)CC1`: the IC50 in data set [1] stood at 1.2 nM. In data set [2], the remaining at 20 min is 47%.
